≈ marks a conversion by molar mass, not a printed value.
Key:
Mus musculus [1] = species: Mus musculus; experiment: Analgesic activity tested by phenylquinone induced writhing test in mice; type: functional
[2] = biological target: T1, Prostaglandin E synthase (Bos taurus) (UniProt Q95L14); experiment: Ability to inhibit prostaglandin synthetase ([3H]PGE2 synthesis) from [3H]arachidonic acid in bovine seminal vesicles
T1 sequence (whole entry): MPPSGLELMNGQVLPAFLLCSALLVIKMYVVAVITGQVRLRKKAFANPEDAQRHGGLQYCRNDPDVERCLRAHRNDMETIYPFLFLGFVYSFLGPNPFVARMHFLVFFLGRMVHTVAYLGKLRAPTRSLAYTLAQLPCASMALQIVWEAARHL
Method in brief: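 Formation of [³H]-PGE₂ was measured at no fewer than four compound concentrations, each run in duplicate. ID₅₀, the dose expected to give 50% inhibition of prostaglandin synthesis, was read from dose-response lines.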

Mus musculus [3] = experiment: Compound was tested orally for its ability to induce gastric lesions in fasted mice (8-animals per group); type: functional; details: Stomach, po
Method in brief: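 Male mice (eight per group) fasted overnight, then dosed orally. Killed 4 h later; stomachs removed, stretched and examined for bleeding mucosal erosions. ED50 is the dose expected to cause observable mucosal damage in 50% of animals, calculated from dose-response lines.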

Structure (SMILES)	ED50 (Mus musculus [1]) [mg/kg]	ID50 [2] [µg/mL]	ED50 (Mus musculus [3]) [mg/kg]
O=C(c1cccs1)c1cc(Cl)cc2c1OCC2C(=O)O (stereo not given)	> 4	–	–
O=C(c1ccccc1)c1cccc2c1COC2C(=O)O (stereo not given)	> 16	5 (≈ 18.6 µM)	–
O=C(c1ccccc1)c1cc(Cl)cc2c1[S+]([O-])CC2C(=O)O (stereo not given)	> 5	> 50	–
O=C(c1ccccc1)c1cc(Cl)cc2c1OCC2C(=O)O (stereo not given)	0.8	0.25 (≈ 0.826 µM)	150
O=C(c1ccccc1)c1cc(Cl)cc2c1SCC2C(=O)O (stereo not given)	0.8	0.8 (≈ 2.51 µM)	23
O=C(c1ccccc1)c1cccc2c1OCC2C(=O)O (stereo not given)	2.8	0.7 (≈ 2.61 µM)	–
Cc1cc(CC(=O)O)n(C)c1C(=O)c1ccc(Cl)cc1 [ZOMEPIRAC]	0.6	0.6 (≈ 2.06 µM)	8
O=C(c1ccccc1)c1cc(F)cc2c1OCC2C(=O)O (stereo not given)	2.9	–	–
O=C(c1ccccc1)c1ccc2c(c1)C(C(=O)O)CS2 (stereo not given)	> 10	–	–
O=C(c1ccccc1)c1cc(Br)cc2c1SCC2C(=O)O (stereo not given)	1.3	1.4 (≈ 3.85 µM)	–
O=C(c1ccccc1)c1cc(Br)cc2c1OCC2C(=O)O (stereo not given)	> 5	–	–
Cc1cc(C(=O)c2ccccc2)c2c(c1)C(C(=O)O)CO2 (stereo not given)	1.9	2 (≈ 7.08 µM)	–
O=C(c1ccccc1)c1cccc2c1SCC2C(=O)O (stereo not given)	0.6	1.2 (≈ 4.22 µM)	13
O=C(c1ccc(Cl)cc1)c1cc(Cl)cc2c1OCC2C(=O)O (stereo not given)	> 4	–	–
O=C(c1ccccc1)c1cc(Cl)cc2c1S(=O)(=O)CC2C(=O)O (stereo not given)	> 5	> 50	–
COC(=O)C1COc2c(C(=O)c3ccccc3)cc(Cl)cc21 (stereo not given)	13	–	–
